{
  "source": "ChEMBL document CHEMBL1121685",
  "about": "“Development of new mitomycin C and porfiromycin analogues” (J Med Chem, 1981)",
  "key": {"Mus musculus [1]": {"tested_on": "Mus musculus", "assay": "Effect of compound on total white blood cell count in BDG1 male mice, after intraperitoneal administration at a dose of 5.03 mg/kg on day 3", "type": "functional", "how_it_was_run": "(§1)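 Single ip dose given on day 0 to BDG₁ male mice. Total white blood cell count measured on days 3, 5 and 7, expressed as % change from control. Highest dose was at the LD₅₀, or at twice the optimal dose where so footnoted. Significance reported at p ≤ 0.05 and p ≤ 0.01. D marks death of one or more mice.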"}, "Mus musculus [2]": {"tested_on": "Mus musculus", "assay": "Effect of compound on total white blood cell count in BDG1 male mice, after intraperitoneal administration at a dose of 6.7 mg/kg on day 5", "type": "functional", "how_it_was_run": "as §1"}, "Mus musculus [3]": {"tested_on": "Mus musculus", "assay": "Antitumor activity against P-388 murine leukemia cells in CDF1 female mice after intraperitoneal administration at the specified optimal dose of 3.2 mg/kg", "type": "functional"}, "Mus musculus [4]": {"tested_on": "Mus musculus", "assay": "Effect of compound on total white blood cell count in BDG1 male mice, after intraperitoneal administration at a dose of 3.77 mg/kg on day 5", "type": "functional", "how_it_was_run": "(§2)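 Single ip dose given on day 0 to BDG1 male mice over a descending dose series. Total white blood cell count is expressed as % change from untreated control on days 3, 5 and 7. Significance is flagged at p ≤ 0.05 and p ≤ 0.01.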"}, "Mus musculus [5]": {"tested_on": "Mus musculus", "assay": "Effect of compound on total white blood cell count in BDG1 male mice, after intraperitoneal administration at a dose of 3.77 mg/kg on day 7", "type": "functional", "how_it_was_run": "as §2"}, "Mus musculus [6]": {"tested_on": "Mus musculus", "assay": "Effect of compound on total white blood cell count in BDG1 male mice, after intraperitoneal administration at a dose of 2.83 mg/kg on day 5", "type": "functional", "how_it_was_run": "as §2"}, "Mus musculus [7]": {"tested_on": "Mus musculus", "assay": "Effect of compound on total white blood cell count in BDG1 male mice, after intraperitoneal administration at a dose of 6.7 mg/kg on day 3", "type": "functional", "how_it_was_run": "as §1"}, "Mus musculus [8]": {"tested_on": "Mus musculus", "assay": "Effect of compound on total white blood cell count in BDG1 male mice, after intraperitoneal administration at a dose of 6.7 mg/kg on day 7", "type": "functional", "how_it_was_run": "as §1"}, "Mus musculus [9]": {"tested_on": "Mus musculus", "assay": "Effect of compound on total white blood cell count in BDG1 male mice, after intraperitoneal administration of a compound of 2.83 mg/kg on day 3", "type": "functional"}, "Mus musculus [10]": {"tested_on": "Mus musculus", "assay": "Effect of compound on total white blood cell count in BDG1 male mice, after intraperitoneal administration at a dose of 2.83 mg/kg on day 7", "type": "functional", "how_it_was_run": "as §2"}, "Mus musculus [11]": {"tested_on": "Mus musculus", "assay": "Effect of compound on total white blood cell count in BDG1 male mice, after intraperitoneal administration at a dose of 5.03 mg/kg on day 7", "type": "functional", "how_it_was_run": "as §1"}, "Mus musculus [12]": {"tested_on": "Mus musculus", "assay": "Effect of compound on total white blood cell count in BDG1 male mice, after intraperitoneal administration at a dose of 3.77 mg/kg on day 3", "type": "functional", "how_it_was_run": "as §2"}, "[13]": {"assay": "Therapeutic ratio is expressed as ratio of optimal dose and minimum effective dose", "type": "ADME", "conditions": "mouse; read-out: TR", "how_it_was_run": "(§3)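 10⁶ P-388 ascites cells implanted ip in CDF₁ female mice. Six mice per dose, 10 saline-injected controls, and a concurrent mitomycin C reference group. %T/C = median survival time of treated/control × 100. MED is the lowest dose giving %T/C > 125. Therapeutic ratio = optimal dose/MED.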"}, "Mus musculus [14]": {"tested_on": "Mus musculus", "assay": "Effect of compound on total white blood cell count in BDG1 male mice, after intraperitoneal administration at a dose of 5.03 mg/kg on day 5", "type": "functional", "how_it_was_run": "as §1"}, "Mus musculus [15]": {"tested_on": "Mus musculus", "assay": "Minimum effective dose that show activity against P-388 murine leukemia cells in CDF1 female mice, after intraperitoneal administration (optimal dose is 3.2 mg/kg)", "type": "functional", "conditions": "P388, ip, read-out: MED", "how_it_was_run": "as §3"}, "Mus musculus [16]": {"tested_on": "Mus musculus", "assay": "Effect of compound on total white blood cell count in BDG1 male mice, after intraperitoneal administration at a dose of 7.4 mg/kg on day 7", "type": "functional", "how_it_was_run": "as §1"}, "Mus musculus [17]": {"tested_on": "Mus musculus", "assay": "Effect of compound on total white blood cell count in BDG1 male mice, after intraperitoneal administration at a dose of 7.4 mg/kg on day 3", "type": "functional", "how_it_was_run": "as §1"}, "Mus musculus [18]": {"tested_on": "Mus musculus", "assay": "Effect of compound on total white blood cell count in BDG1 male mice, after intraperitoneal administration at a dose of 9.8 mg/kg on day 5", "type": "functional", "how_it_was_run": "as §1"}, "Mus musculus [19]": {"tested_on": "Mus musculus", "assay": "Effect of compound on total white blood cell count in BDG1 male mice, after intraperitoneal administration at a dose of 5.5 mg/kg on day 5", "type": "functional", "how_it_was_run": "as §1"}, "Mus musculus [20]": {"tested_on": "Mus musculus", "assay": "Effect of compound on total white blood cell count in BDG1 male mice, after intraperitoneal administration at a dose of 5.5 mg/kg on day 7", "type": "functional", "how_it_was_run": "as §1"}, "Mus musculus [21]": {"species_on_record": "Mus musculus", "assay": "Degree of leukopenia produced by compound is assessed form Percent change in white cells on days 5", "type": "functional", "how_it_was_run": "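BDG₁ male mice received a single ip dose on day 0. The dose series topped out at the LD₅₀ level, or at twice the optimal dose for some agents. Total white blood cell count was taken on days 3, 5 and 7 and expressed as % change from untreated controls. Significance was set at p ≤ 0.05 or p ≤ 0.01.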"}, "Mus musculus [22]": {"tested_on": "Mus musculus", "assay": "Effect of compound on total white blood cell count in BDG1 male mice, after intraperitoneal administration at a dose of 9.8 mg/kg on day 3", "type": "functional", "how_it_was_run": "as §1"}, "Mus musculus [23]": {"tested_on": "Mus musculus", "assay": "Effect of compound on total white blood cell count in BDG1 male mice, after intraperitoneal administration at a dose of 5.5 mg/kg on day 3", "type": "functional", "how_it_was_run": "as §1"}, "Mus musculus [24]": {"species_on_record": "Mus musculus", "assay": "Half-wave potential produced by the compound at their optimal dose", "type": "functional", "parameters": "unit not given here"}, "Mus musculus [25]": {"tested_on": "Mus musculus", "assay": "Effect of compound on total white blood cell count in BDG1 male mice, after intraperitoneal administration at a dose of 9.8 mg/kg on day 7", "type": "functional", "how_it_was_run": "as §1"}, "Mus musculus [26]": {"tested_on": "Mus musculus", "assay": "Effect of compound on total white blood cell count in BDG1 male mice, after intraperitoneal administration at a dose of 7.4 mg/kg on day 5", "type": "functional", "how_it_was_run": "as §1"}},
  "data": [
    {"smiles": "COC12[C@@H](COC(N)=O)C3=C(C(=O)C(C)=C(N4CC4C)C3=O)N1C[C@@H]1[C@H]2N1C", "note": "(some centres undefined)", "values": [
      {"measurement": "Change", "setting": "Mus musculus [1]", "value": -31, "unit": "%"},
      {"measurement": "Change", "setting": "Mus musculus [2]", "value": -49, "unit": "%"},
      {"measurement": "T/C", "setting": "Mus musculus [3]", "value": 163, "unit": "%"},
      {"measurement": "Change", "setting": "Mus musculus [4]", "value": -25, "unit": "%"},
      {"measurement": "Change", "setting": "Mus musculus [5]", "value": -11, "unit": "%"},
      {"measurement": "Change", "setting": "Mus musculus [6]", "value": -21, "unit": "%"},
      {"measurement": "Change", "setting": "Mus musculus [7]", "value": -28, "unit": "%"},
      {"measurement": "Change", "setting": "Mus musculus [8]", "value": -37, "unit": "%"},
      {"measurement": "Change", "setting": "Mus musculus [9]", "value": -31, "unit": "%"},
      {"measurement": "Change", "setting": "Mus musculus [10]", "value": 2, "unit": "%"},
      {"measurement": "Change", "setting": "Mus musculus [11]", "value": -4, "unit": "%"},
      {"measurement": "Change", "setting": "Mus musculus [12]", "value": -30, "unit": "%"},
      {"measurement": "selectivity ratio", "setting": "[13]", "value": 8},
      {"measurement": "Change", "setting": "Mus musculus [14]", "value": -44, "unit": "%"},
      {"measurement": "minimal effective dose", "setting": "Mus musculus [15]", "value": 0.4, "unit": "mg/kg"}
    ]},
    {"smiles": "COC12[C@@H]3N[C@@H]3CN1C1=C(C(=O)C(Nc3cccnc3)=C(C)C1=O)[C@@H]2COC(N)=O", "note": "(some centres undefined)", "values": [
      {"measurement": "Change", "setting": "Mus musculus [16]", "value": -0.2, "unit": "%"},
      {"measurement": "Change", "setting": "Mus musculus [17]", "value": -43, "unit": "%"},
      {"measurement": "Change", "setting": "Mus musculus [18]", "value": -42, "unit": "%"},
      {"measurement": "T/C", "setting": "Mus musculus [3]", "value": 211, "unit": "%"},
      {"measurement": "Change", "setting": "Mus musculus [19]", "value": -24, "unit": "%"},
      {"measurement": "Change", "setting": "Mus musculus [20]", "value": -14, "unit": "%"},
      {"measurement": "Change", "setting": "Mus musculus [21]", "value": -33, "unit": "%"},
      {"measurement": "Change", "setting": "Mus musculus [22]", "value": -36, "unit": "%"},
      {"measurement": "Change", "setting": "Mus musculus [23]", "value": -41, "unit": "%"},
      {"measurement": "E1/2", "setting": "Mus musculus [24]", "value": -0.31},
      {"measurement": "Change", "setting": "Mus musculus [25]", "value": 24, "unit": "%"},
      {"measurement": "Change", "setting": "Mus musculus [26]", "value": -46, "unit": "%"},
      {"measurement": "selectivity ratio", "setting": "[13]", "value": "> 16"},
      {"measurement": "minimal effective dose", "setting": "Mus musculus [15]", "value": "< 0.2", "unit": "mg/kg"}
    ]}
  ]
}
